Screening data (PubChem BioAssay)
PKD1 inh – inhibitors of human PKD1 kinase; Q15139; PKD1 kinase fluorescence polarization assay; inhibition, % (test concentration not listed); actives 0.056% (n = 200,000); AID 797; in the data active means inhibition above about 50%
p97 ATPase inh – blocks human p97 ATPase activity | P55072 | recombinant p97 ATPase, Kinase-Glo ATP luminescence, 3 h | inhibition, % at 8 µM | AID 1481 | actives 0.42% (n = 220,000); in the data active means inhibition above about 15%;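 further: 0% = DMSO vehicle and 100% = wells lacking enzyme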
PP1 inh – PP1-alpha (human) inhibition in PP5 counter-screen; purified PP1alpha, OMFP fluorescence; inhibition, % at 6.7 µM; actives 0.9% (n = 320,000); AID 2235;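 active means inhibition above the mean inhibition of all tested compounds plus 3 SD, computed separately for each screening campaign, cut at about 15% in these data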
Target sequence (P62136 whole entry, looked up): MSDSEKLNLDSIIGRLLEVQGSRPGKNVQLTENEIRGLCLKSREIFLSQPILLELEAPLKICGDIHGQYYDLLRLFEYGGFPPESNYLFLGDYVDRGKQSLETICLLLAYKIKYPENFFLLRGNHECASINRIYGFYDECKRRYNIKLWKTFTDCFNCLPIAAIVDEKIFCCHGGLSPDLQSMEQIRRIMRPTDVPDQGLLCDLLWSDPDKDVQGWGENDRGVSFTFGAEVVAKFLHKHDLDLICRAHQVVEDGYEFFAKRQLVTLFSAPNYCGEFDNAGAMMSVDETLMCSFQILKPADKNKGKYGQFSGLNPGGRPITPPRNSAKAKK
Hsp70 activator – transcriptional activators of Hsp70; AID 1203; HeLa Hsp70 promoter luciferase reporter, luminescence; scaled: vehicle 0, proteasome-inhibitor control 100%; actives 0.04% (n = 200,000); activation, % at 10 µM;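 active means activation above the mean across all tested compounds plus 3 SD, cutoff set per campaign, cut at about 5.5% in these data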;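 further: 100% = MG132 at 30 µM as the positive control and 0% = DMSO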
PP5 primary – inhibitors of human protein phosphatase 5 (PP5) | P53041 | purified PP5c, OMFP substrate fluorescence | inhibition, % at 6.7 µM | actives 0.18% (n = 320,000);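 active means inhibition above the campaign's mean inhibition across all tested compounds plus 3 SD, cut at about 9.5% in these data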;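 further: 0% = DMSO only and 100% = 100 µM cantharidin control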
RBBP9 inh – blocks human serine hydrolase RBBP9 | AID 1515 | O75884 | recombinant RBBP9, FP-Rh probe fluorescence polarization | inhibition, % at 7.94 µM | actives 0.2% (n = 220,000);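 active means inhibition above the campaign mean of all tested compounds plus 3 SD, cut at about 14% in these data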;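 further: plate controls were DMSO wells with RBBP9 for no effect and wells lacking RBBP9 protein for full effect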
Target sequence (O75884 whole entry, looked up): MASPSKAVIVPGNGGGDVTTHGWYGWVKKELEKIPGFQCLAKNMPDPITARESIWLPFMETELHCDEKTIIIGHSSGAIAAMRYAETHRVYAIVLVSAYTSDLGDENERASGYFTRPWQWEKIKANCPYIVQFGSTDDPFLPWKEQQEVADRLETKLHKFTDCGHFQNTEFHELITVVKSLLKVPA
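Measured by – fluorescence polarization · Test system – RBBP9 protein · Input – 2.5 µM RBBP9 dispensing solution, before mixing · Measure – percent inhibition from mP, scaled between DMSO and no-protein wells · Benchmarks – DMSO-treated enzyme wells and wells lacking RBBP9 · Times – preincubation 30 min plus labeling 45 min at 25 °C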
PP1 inh confirm – confirmation of human PP1 phosphatase inhibitors; shares compounds with PP1 inh; purified PP1alpha, OMFP substrate fluorescence; inhibition, % at 6.7 µM; actives 52% (n = 1,900);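 active means mean PP1 inhibition above a set limit taken from the earlier primary screen, cut at about 15% in these data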
PP5 inh counter – counter-screen for PP1 inhibitors: human PP5 phosphatase inhibition; shares compounds with PP1 inh; purified PP5c, OMFP fluorescence; inhibition, % at 6.7 µM; actives 4% (n = 1,900); AID 2360;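 active means mean PP5 inhibition over triplicate wells above about 9.5% taken from the earlier PP1 screen, limit read from the data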
Starred values were filed as active, the others as inactive; x = not tested or not shown. Rows were chosen to be rich in hits. Some 1.5% of all compounds tested hit in one or more screens of this group.

SMILES	PKD1 inh	p97 ATPase inh	PP1 inh	Hsp70 activator	PP5 primary	RBBP9 inh	PP1 inh confirm	PP5 inh counter
Cc1ccc(CNC(=O)C2CCCN2C(=O)Nc2ccccc2)cc1 (stereo unspecified)	x	x	-3	x	2	x	x	x
C#CCOCCOCCOCCNc1nc(N2CCN(C(=O)[C@H]([C@@H](C)CC)n3cc([C@@H](N)CO)nn3)CC2)nc(N2CCN(C(=O)[C@H](Cc3cc4ccccc4[nH]3)n3cc([C@@H](N)Cc4ccc(O)cc4)nn3)CC2)n1	x	x	24*	x	8	x	-6	2
O=c1c(-c2c(O)cc(O)c3c(=O)cc(-c4ccc(O)cc4)oc23)c(-c2ccc(O)cc2)oc2cc(O)cc(O)c12	x	x	32*	x	3	x	16*	-2
Cc1ccc(CN2CCN(/N=C/c3cc(Br)ccc3O)CC2)cc1	-10	1	35*	0	3	-7	-4	-7
O=C(COC(=O)/C=C/c1ccccc1)Nc1nnc(-c2ccccc2)o1	x	x	24*	x	0	x	30*	-4
CC(C)c1ccc(NC(=O)Nc2cc3sccc3n2C)cc1	2	-4	18*	0	4	5	2	-6
CCOC(=O)C1CCCN(c2ccc(NC(=O)c3snc4c(=O)[nH]c(C)nc34)cc2)C1 (stereo unspecified)	0	-5	-5	0	0	2	x	x
CCn1c(SCC(=O)Nc2oc(-c3ccccc3)c(-c3ccccc3)c2C#N)nnc1-c1ccco1	-6	-1	18*	0	1	-4	10	-1
CCCCNC(=O)Nc1ccc(C2SCCS2)cc1	x	-5	1	x	-1	-10	x	x
COC(=O)C1C/C(=N\NS(=O)(=O)c2ccc(C)cc2)c2ccsc2C1 (stereo unspecified)	-3	0	-1	0	2	-4	x	x
Cc1ccc(NS(=O)(=O)c2cc([N+](=O)[O-])ccc2NNC(=S)Nc2cccc(Cl)c2)c(C)c1	5	0	26*	0	8	-13	29*	8
O=C(NC(=S)NCCO)c1cn(-c2ccccc2)nc1-c1ccccc1	4	0	1	0	2	-7	x	x
CCNC(=O)COC(=O)c1cc(S(=O)(=O)N2CCCc3ccccc32)ccc1Cl	x	3	2	x	1	-6	x	x
COc1ccc(-c2c(C(F)(F)F)[nH]n3c(=O)cc(-c4ccccc4)nc23)cc1	x	7	25*	x	7	-1	42*	3
CCOc1cc(/C=N/N=C(N)N)ccc1OCc1ccc(Cl)cc1	13	5	19*	0	4	-9	11	0
O=C(NCCc1nnc2ccc(N3CCCCCC3)nn12)c1ccccc1F	x	x	-3	x	1	x	x	x
O=C(CCN1C(=O)/C(=C/c2ccccc2Cl)SC1=S)NC1C=CS(=O)(=O)C1 (stereo unspecified)	x	x	24*	x	-1	x	24*	-1
CCOC(=O)C1=C(O)C(=O)N(c2ccc(S(N)(=O)=O)cc2)C1c1ccc(Cl)cc1 (stereo unspecified)	2	5	12	0	2	0	x	x
CN([C@@H](Cc1ccc(OS(=O)(=O)c2cccc3cnccc23)cc1)C(=O)N1CCN(c2ccccc2)CC1)S(=O)(=O)c1cccc2cnccc12	-1	5	29*	0	1	-10	20*	2
O=C(O)c1cc(/C=N\O)ccc1OCc1ccccc1	-11	4	-2	0	0	-11	x	x
NC(=O)c1ccc(NC(=O)COC(=O)/C=C/c2cn(-c3ccccc3)nc2-c2cccnc2)cc1	-15	-3	23*	0	2	-27	19*	-1
CCN(C(=O)CSc1nnc(-c2ccco2)n1C)c1c(N)n(Cc2ccccc2)c(=O)[nH]c1=O	x	x	-1	x	1	x	x	x
COc1ccc(CN2CCNC(=O)C2CC(=O)NCCC2=CCCCC2)c(F)c1 (stereo unspecified)	x	x	4	x	0	x	x	x
CCOc1ccc(CNC(=O)CCc2cn(C)c3ccccc23)cc1	x	x	0	x	0	x	x	x
COc1ccc(C(C[N+](=O)[O-])c2c(C)cc3ccccn23)cc1 (stereo unspecified)	-3	8	14	0	3	-7	x	x
SMILES	PKD1 inh	p97 ATPase inh	PP1 inh	Hsp70 activator	PP5 primary	RBBP9 inh	PP1 inh confirm	PP5 inh counter
CCN(c1ccccc1)S(=O)(=O)c1ccc(C(=O)Nc2cccc(C)n2)cc1	x	x	2	x	6	x	x	x
CCCCN(CC)S(=O)(=O)c1ccc(C(=O)Nc2nnc(-c3ccccc3Cl)o2)cc1	-7	3	8	0	0	-11	x	x
CC(C)C[C@H](NC(=O)c1[nH]cnc1C(=O)N[C@@H](C)c1ccccc1)C(=O)OCc1ccccc1	x	x	18*	x	12*	x	15	5
CCn1c(SCC(=O)c2ccc3c(c2)Cc2ccccc2-3)nnc1-c1ccc(N)cc1	2	6	21*	0	-1	-16	20*	-3
CCCCCCCCCCCCCCCC[N+](C)(C)CC	x	x	20*	x	3	x	-11	2
O=[N+]([O-])c1ccccc1Nc1c2ccccc2nc2ccccc12	-3	4	-5	0	-2	-7	x	x
c1ccc(-c2ccc(C3=Nn4c(nnc4-c4cccs4)SC3)cc2)cc1	x	2	14	x	2	-16	x	x
O=C(Nc1nnc(-c2cccs2)o1)c1cccc(F)c1	0	-2	1	0	2	-6	x	x
O=C(Nc1nnc(-c2ccccn2)o1)c1cccc(Cl)c1	0	4	25*	0	-2	-9	5	-3
Cc1ccc(C(=O)COC(=O)CN2C(=O)C3C4C=CC(C4)C3C2=O)cc1C (stereo unspecified)	x	x	-2	x	0	x	x	x
N#C/C(=C/c1ccc(Sc2nc3ccccc3[nH]2)o1)c1ccccc1F	9	2	37*	0	7	1	3	0
COc1ccc(-n2c(Cn3c(=O)sc4ccccc43)nnc2SCC(=O)N2CCCC2)cc1	1	2	38*	0	1	-3	-5	-6
COc1c(N2CCN(C(=S)NCc3ccccc3)C(C)C2)c(F)cc2c(=O)c(C(=O)O)cn(C3CC3)c12 (stereo unspecified)	-2	8	43*	0	3	1	33*	-4
COc1nc(Cl)cn(-c2ccc(C)cc2)c1=O	-5	-3	-1	0	-1	3	x	x
C/C(=N\Nc1ccc(Cl)c(C(=O)O)c1)c1ccccn1	x	7	-4	x	-1	-7	x	x
Cc1ccccc1CN1C2=NCCN2c2ccccc21	-1	-1	-2	0	-5	-5	x	x
CCOc1ccccc1NC(=O)C(Sc1nnnn1C)c1ccccc1 (stereo unspecified)	-11	-5	-8	0	0	-4	x	x
CCCCCCN(C(=O)CCCCCN1C(=O)NC(c2ccc(-c3ccccc3)cc2)C(C(=O)OCc2ccccc2)=C1C)C(C)C(=O)NCCCC (stereo unspecified)	-3	6	25*	0	3	1	23*	4
c1ccc(-[n+]2nc(Nc3cccc4ccccc34)sc2-c2c3ccccc3cc3ccccc23)cc1	x	x	31*	x	3	x	30*	1
